Common to all, as to format: functional
For test [1], the system named is Rattus norvegicus. The experiment in a line: Antisecretory activity in pylorus ligated rats at a 40 mg/kg dose administered intraperitoneally. Particulars: ip, route intraperitoneal. The gist of the method: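 Pylorus-ligated rats, six per compound and eight controls. Compound given intraperitoneally at 40 mg/kg at the time of ligation. Reduction in acid output measured over 4 h.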

Test [2] has as its system Canis familiaris. The test is described as follows: Antisecretory activity in histamine stimulated dogs at 2 mg/kg dose administered intravenously. As to conditions: Canis lupus familiaris, route intravenous. The gist of the method:
(§1)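 Adult mongrel dogs with surgically prepared Heidenhain pouches, acid secretion stimulated with histamine. Compound given intravenously (0.1-5 mg/kg range). Acid output reduction is expressed relative to the nondrug-treated control value in the same animal, each dog serving as its own control. Unless noted otherwise, one dog per compound. ED50 is the iv dose reducing acid output to 50% of control.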

The species entered for test [3] is Rattus norvegicus. The test is described as follows: Cytoprotective activity in rats against the ethyl alcohol stimulated ulcers measured as effective dose. The method in brief:
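Rats were dosed orally at 1–30 mg/kg, 30 min before an oral challenge of absolute ethanol. Ethanol-induced gastric lesions were scored 1 h later, and an effective dose was estimated.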

For test [4], the system named is Canis familiaris. The test is described as follows: Antisecretory activity in histamine stimulated dogs at 8 mg/kg dose administered orally. As to conditions: Canis lupus familiaris, route oral. The method in brief:
(§2)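 Heidenhain pouch mongrel dogs, histamine-stimulated acid secretion. Compound given orally at 2–8 mg/kg. Reduction in acid output is relative to the same animal's own nondrug control, since histamine response depends on pouch size. Usually a single dog per compound. Oral ED50 is the dose reducing acid output to 50% of control.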

Test [5] relates to Canis familiaris. The experiment in a line: Antisecretory activity in histamine stimulated dogs at 4 mg/kg dose administered orally. As to conditions: Canis lupus familiaris, route oral. The method in brief:
as §2

Test [6] concerns Canis familiaris. The experiment in a line: Antisecretory activity in histamine stimulated dogs following 5 mg/kg i.v. administration. As to conditions: Canis lupus familiaris, route intravenous. The gist of the method:
as §1

Test [7] concerns Canis familiaris. The experiment in a line: Antisecretory activity in histamine stimulated dogs at 2 mg/kg dose administered orally. As to conditions: Canis lupus familiaris, route oral. The gist of the method: as §2

What is called inhibition in vivo is the change of the read-out against control, counted positive when it falls. Higher therefore signals a response far below the control. The ED50 is the midpoint of the dose-response relation. Read a low ED50 as greater potency.

As to `Cc1nc2c(OCc3ccc(C(F)(F)F)cc3)cccn2c1N`, in test [1], the inhibition in vivo at 40 mg/kg amounted to 78%. At 2 mg/kg the inhibition in vivo in test [2] was 0%. The same molecule returned an ED50 in test [3] of 6.5 mg/kg. Moreover, the inhibition in vivo at 8 mg/kg in test [4] was found to be 8%.

In turn, `Cc1nc2c(OCc3ccccn3)cccn2c1N` registered an inhibition in vivo at 40 mg/kg in test [1] of 16%. Further, it took a dose of 2.3 mg/kg to reach the 50% effect level in test [3] (ED50). The inhibition in vivo at 8 mg/kg in test [4] is 15%.

Regarding `CNc1c(C)nc2c(OCc3ccccc3)cccn12`, the inhibition in vivo at 40 mg/kg in test [1] is 55%. Besides, the ED50 in test [3] was found to be 9.8 mg/kg.

`CC(C)c1nc2c(OCc3ccccc3)cccn2c1N` came in with an inhibition in vivo at 40 mg/kg in test [1] of 0%. For the same molecule, in test [2], the inhibition in vivo at 2 mg/kg stood at 24%. In test [3], this molecule yielded an ED50 of 2.7 mg/kg. In test [4], the inhibition in vivo at 8 mg/kg was 0%.

In test [1], `Cc1cc(OCc2ccccc2)c2nc(C)c(C)n2c1` registered an inhibition in vivo at 40 mg/kg of 86%. For the same molecule, in test [2], the inhibition in vivo at 2 mg/kg was found to be 45%. Further, it took a dose of 8.2 mg/kg to reach the 50% effect level in test [3] (ED50). In addition, the inhibition in vivo at 8 mg/kg in test [4] worked out at 71%. The same molecule registered an inhibition in vivo at 4 mg/kg in test [5] of 0%.

As for `CCNc1c(C)nc2c(OCc3ccccc3)nccn12`, at 40 mg/kg the inhibition in vivo in test [1] was 48%. In addition, the inhibition in vivo at 5 mg/kg in test [6] came out at 0%. The same molecule registered an ED50 in test [3] of 6 mg/kg.

`Cc1cc(OCc2ccccc2)c2nc(C)c(N)n2c1`: at 40 mg/kg the inhibition in vivo in test [1] was 65%. Further, in test [2], 2 mg/kg produced 46% inhibition in vivo. For the same molecule, the ED50 in test [3] came out at 2.3 mg/kg. This molecule also had an inhibition in vivo at 8 mg/kg in test [4] of 50%.

As for `Cc1nc2c(OCc3ccccc3)cccn2c1N(C)C`, the inhibition in vivo at 40 mg/kg in test [1] was 76%. Further, the inhibition in vivo at 2 mg/kg in test [2] was 85%. The same molecule showed an ED50 in test [3] of 2.8 mg/kg. In test [4], this molecule came in with an inhibition in vivo at 8 mg/kg of 72%.

Consider `Cc1nc2c(OCCc3ccccc3)cccn2c1N`, for which the inhibition in vivo at 40 mg/kg in test [1] stood at 56%. Further, the inhibition in vivo at 2 mg/kg in test [2] turned out to be 39%. In test [3], the ED50 is 5.2 mg/kg. The inhibition in vivo at 8 mg/kg in test [4] came to 39%.

In turn, `CCNc1c(C)nc2c(OCc3ccccc3)cccn12` gave an inhibition in vivo at 40 mg/kg in test [1] of 95%. In test [6], this molecule returned an inhibition in vivo at 5 mg/kg of 70%. This molecule also gave an inhibition in vivo at 2 mg/kg in test [2] of 32%. For the same molecule, the 50% effect level in test [3] (ED50) was put at a dose of 3.5 mg/kg. The inhibition in vivo at 8 mg/kg in test [4] was 68%.

With `Cc1ccn2c(C)c(C)nc2c1OCc1ccccc1`, in test [1], testing at 40 mg/kg gave an inhibition in vivo of 92%. Also, in test [2], the inhibition in vivo at 2 mg/kg was 70%. Also, in test [3], the ED50 amounted to 16 mg/kg. The inhibition in vivo at 8 mg/kg in test [4] came out at 35%.

For the molecule `Cc1nc2cc(CCc3ccccc3)ccn2c1N`, at 40 mg/kg the inhibition in vivo in test [1] was 50%. This molecule also had an inhibition in vivo at 2 mg/kg in test [2] of 17%. In test [3], the 50% effect level (ED50) was put at a dose of 5.2 mg/kg. In test [4], this molecule yielded an inhibition in vivo at 8 mg/kg of 0%.

On to `Cc1nc2c(OCc3ccccc3)cccn2c1NC(=O)OCc1ccccc1`, for which the inhibition in vivo at 40 mg/kg in test [1] was 8%. The same molecule yielded an inhibition in vivo at 2 mg/kg in test [2] of 82%. The inhibition in vivo at 4 mg/kg in test [5] came out at 17%.

In test [1], `CCCCc1nc2c(OCc3ccccc3)cccn2c1N` had an inhibition in vivo at 40 mg/kg of 26%. This molecule came in with an inhibition in vivo at 2 mg/kg in test [2] of 45%. The ED50 in test [3] was found to be 7.5 mg/kg. The same molecule registered an inhibition in vivo at 8 mg/kg in test [4] of 0%.

In test [1], `Cc1nc2c(OCc3ccccc3)ccc(C)n2c1C` had an inhibition in vivo at 40 mg/kg of 26%. For the same molecule, the inhibition in vivo at 2 mg/kg in test [2] came to 13%. The molecule also came in with an ED50 in test [3] of 8 mg/kg.

Regarding `Cc1nc2c(SCc3ccccc3)cccn2c1N`, in test [1], the inhibition in vivo at 40 mg/kg amounted to 0%. 2 mg/kg produced 0% inhibition in vivo in test [2]. Also, the ED50 in test [3] worked out at 5.7 mg/kg. Testing at 8 mg/kg in test [4] gave an inhibition in vivo of 11%.

In test [1], `CC(C)(C)c1nc2c(OCc3ccccc3)cccn2c1N` came in with an inhibition in vivo at 40 mg/kg of 0%. Moreover, in test [6], at 5 mg/kg the inhibition in vivo was 2%. The molecule also registered an ED50 in test [3] of 15 mg/kg. In test [4], the inhibition in vivo at 8 mg/kg was 0%.

On to `Cc1nc2c(OCc3ccccc3)cccn2c1NCc1ccccc1`, for which the inhibition in vivo at 40 mg/kg in test [1] was determined as 48%. In addition, the inhibition in vivo at 5 mg/kg in test [6] came to 0%. Moreover, the ED50 in test [3] is 2.5 mg/kg.

In the case of `Cc1nc2c(OCc3ccccc3)ccc(C)n2c1CC#N.Cl`, the inhibition in vivo at 5 mg/kg in test [6] amounted to 0%. Further, in test [3], the ED50 came out at 8 mg/kg. The molecule further gave an inhibition in vivo at 4 mg/kg in test [5] of 11%.

As to `Cc1nc2c(OCc3ccccc3F)cccn2c1N`, the inhibition in vivo at 40 mg/kg in test [1] turned out to be 93%. Besides, the inhibition in vivo at 2 mg/kg in test [7] was found to be 20%; in test [2], 93%. Besides, in test [3], it took a dose of 6.6 mg/kg to reach the 50% effect level (ED50). Besides, the inhibition in vivo at 8 mg/kg in test [4] worked out at 93%. Moreover, in test [5], testing at 4 mg/kg gave an inhibition in vivo of 46%.

For `Cc1nc2c(CCc3ccccc3)cccn2c1O`, the inhibition in vivo at 40 mg/kg in test [1] amounted to 32%. In addition, in test [2], 2 mg/kg produced 0% inhibition in vivo. Further, the ED50 in test [3] came to 9.6 mg/kg.

`CSc1c(C)nc2c(CCc3ccccc3)cccn12` came in with an inhibition in vivo at 40 mg/kg in test [1] of 28%. Also, the inhibition in vivo at 5 mg/kg in test [6] is 0%. Also, the 50% effect level in test [3] (ED50) was put at a dose of 8.5 mg/kg.

Source of the values: ChEMBL document CHEMBL1123641, “Antiulcer agents. 2. Gastric antisecretory, cytoprotective, and metabolic properties of substituted imidazo[1,2-a]pyridines and analogues” (J Med Chem, 1987).
